Assay results gathered from unrelated publications.
Each line is one published result; the experiments were not run side by side.
Organism: Plasmodium falciparum
Effect on: parasite growth

Compound	method	strain	concentration	time	setting	measurement	result
CN1CCN(c2ncc(-c3ccc4c(Nc5cnccn5)ccnc4c3)cn2)CC1		D6			drug-resistant strain, blood stage	EC50	26 nM
CCn1cc(-c2nnc(-c3cccnc3)o2)c(=O)c2cc(F)c(N3CCC(C)CC3)cc21		3D7		72 h	blood stage	EC50	> 10000 nM
O=C(Nc1ccc(F)cc1C(=O)O)c1ccc(-c2ccccc2)cc1		NF54	2 µM	48 h	gametocyte	inhibition	43.5%
COc1ccc(Nc2ccnc3cc(Nc4nccc(N5CCN(C)CC5)n4)ccc23)cc1Cl		D6			drug-resistant strain, blood stage	EC50	99 nM
O=C(Nc1c(F)cccc1C(=O)O)c1ccc(-c2ccccc2)cc1	SYBR Green	NF54	10 µM	96 h	blood stage	inhibition	6.4%
Cc1ccc(Nc2ccnc3cc(-c4ccc(S(=O)(=O)N5CCN(C)CC5)cc4)ccc23)cc1Cl		D6			drug-resistant strain, blood stage	EC50	64 nM
c1ccc2sc(-c3ccnc(Nc4ccc(CN5CCC(N6CCCC6)CC5)cc4)n3)cc2c1	SYBR Green	3D7	1 µM		blood stage	inhibition	> 75%
COc1ccc(Nc2ccnc3cc(-c4ccc(S(=O)(=O)N5CCN(C)CC5)cc4)ccc23)cc1Cl		D6			drug-resistant strain, blood stage	EC50	12 nM
CCn1cc(-c2nc(C)no2)c(=O)c2cc(F)c(N3CCC(C)(C)CC3)cc21		3D7		72 h	blood stage	EC50	1480 nM
Cc1ccc(-c2ccccc2C(=O)Nc2c(C)cccc2C(=O)O)cc1		NF54	2 µM	48 h	gametocyte	inhibition	55%
c1cnc(Nc2ccnc3cc(-c4cn[nH]c4)ccc23)cn1		D6			drug-resistant strain, blood stage	EC50	940 nM
CCNC(=O)c1cn(CC)c2cc(N3CCC(C)CC3)c(F)cc2c1=O		3D7		72 h	blood stage	EC50	477 nM
Cc1cccc(C(=O)O)c1NC(=O)c1cccc(-c2ccccc2)c1		NF54	2 µM	48 h	gametocyte	inhibition	31.8%
CCn1cc(-c2ccnn2C)c(=O)c2cc(F)c(N3CCC(C)CC3)cc21		3D7		72 h	blood stage	EC50	> 10000 nM
CCN(CC)CCCC(C)Nc1ccnc2cc(Cl)ccc12 (centres unmarked)		D6			blood stage	IC50	30 nM
CCCC1CCN(c2cc3c(cc2F)c(=O)c(C(=O)OCC)cn3CC)CC1		3D7		72 h	blood stage	EC50	30 nM
O=C(Nc1cc(F)ccc1C(=O)O)c1ccc(-c2ccccc2)cc1		NF54	2 µM	48 h	gametocyte	inhibition	13.8%
